Activity calls are given as the source filed them. No cut-off for these calls is given here.
Key:
Plasmodium falciparum [1] = test: Gametocytocidal antimalarial activity against chloroquine-sensitive Plasmodium falciparum NF54 late gametocyte stage after 72 hrs by alamar blue assay; assay type: functional, organism-based; details: NF54, 72 h
How it was run: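 Stage V gametocytes came from NF54 cultures kept at 37 °C in 5% O2, 5% CO2 and […]. Asexual stages were cleared with 5% sorbitol for four days from day 9, and gametocytes were purified on day 13 over NycoPrep 1.077. 30,000–50,000 gametocytes per well were incubated with drug for 72 h in low O2. AlamarBlue was then added for 24 h (ex 540/em 585 nm). IC50 from dose-response fit; two independent determinations in duplicate, ± S.E.M.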

Plasmodium falciparum [2] = test: Antimalarial activity against chloroquine/mefloquine-resistant Plasmodium falciparum Dd2 intraerythrocytic stage after 72 hrs by SYBR green I dye based assay; assay type: functional, organism-based; details: for IC50: Plasmodium falciparum, Dd2, 72 h
Plasmodium falciparum [3] = test: Antimalarial activity against chloroquine-sensitive Plasmodium falciparum NF54 early gametocyte stage assessed as reduction in occurrence of asexual intraerythrocytic stages after 13 days at 0.76 uM by microscopy; assay type: functional, organism-based
How it was run: (§1)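 NF54 cultures at 0.75% parasitemia and 1% hematocrit were grown 13 days with or without drug in 24-well plates, humidified, at 37 °C under low oxygen. Plain or drug-supplemented medium was replaced on days 4, 6, 8 and 9-12. On day 13, asexual and sexual parasitaemia were counted on Giemsa-stained smears. Controls were untreated and 0.5% DMSO vehicle. Two independent experiments.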

A2780 = test: Cytotoxicity against human A2780 cells; assay type: functional, cell-based
Plasmodium falciparum [4] = test: Cytocidal antimalarial activity against drug-sensitive Plasmodium falciparum HB3 intraerythrocytic stage; assay type: functional; details: read-out: LD50 (the source's name)
How it was run: (§2)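 Killing of intraerythrocytic stages measured by a rapid cytocidal assay, per an earlier report. LD50 values are the mean of three replicate determinations ± S.E.M.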

Plasmodium falciparum [5] = test: Cytocidal antimalarial activity against chloroquine/mefloquine-resistant Plasmodium falciparum Dd2 intraerythrocytic stage; assay type: functional; details: read-out: LD50 (the source's name); how it was run: as §2
Plasmodium falciparum [6] = test: Antimalarial activity against chloroquine-sensitive Plasmodium falciparum NF54 early gametocyte stage assessed as reduction in occurrence of gametocyte stages after 13 days at 0.76 uM by microscopy; assay type: functional; set-up: scale not given: the % may be the effect or the level left; how it was run: as §1
Plasmodium falciparum [7] = test: Antimalarial activity against chloroquine-sensitive Plasmodium falciparum NF54 early gametocyte stage assessed as reduction in occurrence of asexual intraerythrocytic stages after 13 days at 0.14 uM by microscopy; assay type: functional, organism-based; how it was run: as §1
Plasmodium falciparum [8] = test: Antimalarial activity against chloroquine-sensitive Plasmodium falciparum NF54 early gametocyte stage assessed as reduction in occurrence of gametocyte stages after 13 days at 0.14 uM by microscopy; assay type: functional, organism-based; how it was run: as §1
Plasmodium falciparum [9] = test: Antimalarial activity against chloroquine-sensitive Plasmodium falciparum NF54 asexual stage after 72 hrs by alamar blue assay; assay type: functional, organism-based; details: NF54, 72 h

`C[C@H]1[C@H](OC(=O)CCC(=O)O)O[C@@H]2O[C@@]3(C)CC[C@H]4[C@H](C)CC[C@@H]1[C@@]24OO3` [ARTESUNATE] was tested, and the IC50 (Plasmodium falciparum [1]) was 2300 nM.

`COc1c(C)c(O)c(C(C)=O)c(O)c1Cc1c(O)c(C(C)=O)c(O)c(CC=C(C)C)c1OC` [MALLOTOJAPONIN B] was tested, and the IC100 (Plasmodium falciparum [2]) was 44 µM, the IC50 (Plasmodium falciparum [2]) was 750 nM and the Activity (Plasmodium falciparum [3]) was “Active”. The IC50 (A2780) was 1100 nM, the LC50 (Plasmodium falciparum [4]) was 14.6 µM and the LC50 (Plasmodium falciparum [5]) was 6.7 µM. The Activity (Plasmodium falciparum [6]) was 80%.

`COc1c(CC=C(C)C)c(O)c(C(C)=O)c(O)c1Cc1c(O)c(C(C)=O)c(O)c(CC=C(C)C)c1OC` [MALLOTOJAPONIN C] was tested, and the IC100 (Plasmodium falciparum [2]) was 39 µM, the IC50 (Plasmodium falciparum [2]) was 140 nM and the Activity (Plasmodium falciparum [7]) was “Active”. It also gave an IC50 (A2780) of 1300 nM, an LC50 (Plasmodium falciparum [4]) of 0.81 µM and an IC50 (Plasmodium falciparum [1]) of 3600 nM. For the same compound, the LC50 (Plasmodium falciparum [5]) was 0.8 µM, the Activity (Plasmodium falciparum [8]) was “Active” and the IC50 (Plasmodium falciparum [9]) was 70 nM.
